Measured values from ChEMBL document CHEMBL2203103, “Discovery of a novel series of benzimidazole derivatives as diacylglycerol acyltransferase inhibitors” (Bioorg Med Chem Lett, 2012).
Blank lines part the entries; values can stand above or below the molecule they belong to. Activity calls are given as the source filed them. No cut-off for these calls is given here.

Columns and labels:
[1] = biological target: T1, Diacylglycerol O-acyltransferase 1 (Rattus norvegicus, UniProt Q9ERM3); assay: (§1) Inhibition of DGAT in rat liver microsomes; set-up: species or system Microsome
T1 sequence (Q9ERM3 whole entry): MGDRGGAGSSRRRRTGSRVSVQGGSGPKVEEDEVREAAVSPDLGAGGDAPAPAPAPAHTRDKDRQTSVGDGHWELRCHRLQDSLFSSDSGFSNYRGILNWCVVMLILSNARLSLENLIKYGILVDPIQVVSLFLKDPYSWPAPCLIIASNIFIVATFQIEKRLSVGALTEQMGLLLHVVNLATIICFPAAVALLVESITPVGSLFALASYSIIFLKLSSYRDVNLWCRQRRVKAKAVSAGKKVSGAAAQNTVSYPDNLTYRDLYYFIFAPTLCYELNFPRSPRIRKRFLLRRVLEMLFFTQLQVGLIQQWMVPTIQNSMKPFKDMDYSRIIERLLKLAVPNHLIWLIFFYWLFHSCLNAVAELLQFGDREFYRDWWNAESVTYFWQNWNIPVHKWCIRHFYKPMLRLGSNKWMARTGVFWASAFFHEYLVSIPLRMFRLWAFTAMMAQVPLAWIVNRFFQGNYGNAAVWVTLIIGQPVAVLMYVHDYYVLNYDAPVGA
Outline: (§2)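 DGAT activity was measured in microsomes prepared from rat liver, using a modified version of Coleman's method. IC₅₀ values were determined.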

Mus musculus [2] = organism: Mus musculus; assay: Antiobesity activity in high fat diet-induced obese mouse assessed as decrease in retroperitoneal fat (reference value: 1.41 +/- 0.29 %); type: functional; set-up: scale not given: the % may be the effect or the level left
Outline: (§3)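 In 6-week-old male diet-induced obese mice, HFD-fed and individually housed (23 °C ± 3 °C, 12-h light–dark, food and water ad libitum), total and retroperitoneal fat were weighed after 5 weeks of treatment. Values are given as (tissue weight/body weight) × 100 and compared with normal-diet and untreated HFD groups.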

Mus musculus [3] = organism: Mus musculus; assay: Antiobesity activity in high fat diet-induced obese mouse assessed as decrease in abdominal and epididymal fat (reference value: 5.34 +/- […]); type: functional; set-up: scale not given: the % may be the effect or the level left
Mus musculus [4] = organism: Mus musculus; assay: Antiobesity activity in high fat diet-induced obese mouse assessed as decrease in total fat (reference value: 6.75 +/- 1.18 %); type: functional; set-up: scale not given: the % may be the effect or the level left; outline: as §3
Mus musculus [5] = organism: Mus musculus; assay: Antidyslipidemic activity in high fat diet-induced obese mouse assessed as increase in blood HDL-cholesterol level (reference value: 17.4 +/- 2.15 mg/dl); type: functional
Mus musculus [6] = organism: Mus musculus; assay: Antiobesity activity in high fat diet-induced obese mouse assessed as inhibition of body weight gain after 5 weeks (reference value: 52.9 +/- 1.20 g); type: functional
Mus musculus [7] = organism: Mus musculus; assay: Antiobesity activity in high fat diet-induced obese mouse assessed as inhibition of body weight gain after 4 weeks (reference value: 49.9 +/- 1.24 g); type: functional
Mus musculus [8] = organism: Mus musculus; assay: Antiobesity activity in high fat diet-induced obese mouse assessed as inhibition of body weight gain after 3 weeks (reference value: 45.9 +/- 2.29 g); type: functional
Mus musculus [9] = organism: Mus musculus; assay: Antiobesity activity in high fat diet-induced obese mouse assessed as inhibition of body weight gain after 2 weeks (reference value: 37.8 +/- 3.55 g); type: functional
Mus musculus [10] = organism: Mus musculus; assay: Antiobesity activity in high fat diet-induced obese mouse assessed as inhibition of body weight gain after 1 week (reference value: 35.2 +/- 1.57 g); type: functional
Mus musculus [11] = organism: Mus musculus; assay: Antidyslipidemic activity in high fat diet-induced obese mouse assessed as decrease in blood LDL-cholesterol level (reference value: 119 +/- 14.3 mg/dl); type: functional
Mus musculus [12] = organism: Mus musculus; assay: Antidyslipidemic activity in high fat diet-induced obese mouse assessed as decrease in total blood triglyceride level (reference value: 120 +/- 11.2 mg/dl); type: functional
Mus musculus [13] = organism: Mus musculus; assay: Antidyslipidemic activity in high fat diet-induced obese mouse assessed as decrease in total blood cholesterol level (reference value: 160 +/- 13.9 mg/dl); type: functional
Mus musculus [14] = assay: Antiobesity activity in high fat diet-induced obese mouse assessed as inhibition of body weight gain at 10 mg/kg after 5 weeks (reference value: 52.9 +/- 1.20 g); type: functional
Mus musculus [15] = assay: Antiobesity activity in high fat diet-induced obese mouse assessed as inhibition of body weight gain at 10 mg/kg after 4 weeks (reference value: 49.9 +/- 1.24 g); type: functional
Mus musculus [16] = assay: Antiobesity activity in high fat diet-induced obese mouse assessed as inhibition of body weight gain at 10 mg/kg after 3 weeks (reference value: 45.9 +/- 2.29 g); type: functional
Mus musculus [17] = assay: Antiobesity activity in high fat diet-induced obese mouse assessed as inhibition of body weight gain at 10 mg/kg after 2 weeks (reference value: 37.8 +/- 3.55 g); type: functional
Mus musculus [18] = assay: Antiobesity activity in high fat diet-induced obese mouse assessed as inhibition of body weight gain at 10 mg/kg after 1 week (reference value: 35.2 +/- 1.57 g); type: functional
HepG2 = assay: Cytotoxicity against human HepG2 cells assessed as cell viability after 48 hrs by MTT assay; type: cell-based; conditions: hepg2, 48 h
Outline: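 HepG2 cells were kept in DMEM with 10% heat-inactivated FBS and 1% penicillin–streptomycin at 37 °C in 5% CO₂. Cells were seeded at 2 × 10⁴ per well, exposed to compound for 48 h, and viability was read by MTT as formazan absorbance at 560 nm.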

[19] = biological target: T2, Diacylglycerol O-acyltransferase 1 (Homo sapiens) (UniProt O75907); assay: Residual DGAT activity in human HepG2 cells using [14C]acetate as substrate assessed as formation of [14C]-triglyceride at 3 uM by chromatographic analysis relative to control
T2 sequence (whole entry): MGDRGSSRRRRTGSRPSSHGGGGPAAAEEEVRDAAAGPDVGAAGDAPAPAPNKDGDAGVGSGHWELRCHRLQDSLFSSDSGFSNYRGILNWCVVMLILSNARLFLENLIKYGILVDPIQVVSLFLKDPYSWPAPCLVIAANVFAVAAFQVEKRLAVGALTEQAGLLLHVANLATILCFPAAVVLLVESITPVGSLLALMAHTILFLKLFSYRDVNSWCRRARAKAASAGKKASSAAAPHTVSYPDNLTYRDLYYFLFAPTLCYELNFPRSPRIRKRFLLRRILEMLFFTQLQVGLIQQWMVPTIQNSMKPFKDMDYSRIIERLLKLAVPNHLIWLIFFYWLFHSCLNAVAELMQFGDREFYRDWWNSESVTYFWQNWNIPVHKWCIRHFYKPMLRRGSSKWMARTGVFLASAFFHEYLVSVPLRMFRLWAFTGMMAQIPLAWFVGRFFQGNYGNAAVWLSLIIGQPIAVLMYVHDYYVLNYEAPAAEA

[20] = biological target: T2, Diacylglycerol O-acyltransferase 1 (Homo sapiens); assay: Residual DGAT activity in human HepG2 cells using [14C]glycerol as substrate assessed as formation of [14C]-triglyceride at 3 uM by chromatographic analysis relative to control
[21] = biological target: T2, Diacylglycerol O-acyltransferase 1 (Homo sapiens); assay: Residual DGAT activity in human HepG2 cells using [14C]acetate as substrate assessed as formation of [14C]-triglyceride at 10 uM by chromatographic analysis relative to control
[22] = biological target: T2, Diacylglycerol O-acyltransferase 1 (Homo sapiens); assay: Residual DGAT activity in human HepG2 cells using [14C]glycerol as substrate assessed as formation of [14C]-triglyceride at 10 uM by chromatographic analysis relative to control
[23] = biological target: T3, Diacylglycerol O-acyltransferase 1 (Rattus norvegicus) (UniProt Q9ERM3); assay: as §1; conditions: Microsome; outline: as §2
T3 sequence (whole entry): T1 sequence (Q9ERM3 whole entry)

- IC50 [1]: > 50 µM
Compound: CN(C)C(=O)c1ccc2nc(COc3ccc(C45CC6CC(CC(C6)C4)C5)cc3)[nH]c2c1

- IC50 [1]: 3.1 µM
Compound: CC1(C)Oc2ncnc(N)c2N=C1c1ccc([C@H]2CC[C@H](CC(=O)O)CC2)cc1

- IC50 [1]: > 50 µM
Compound: O=C(NCc1ccco1)c1ccc2nc(COc3ccc(-c4ccccc4)cc3)[nH]c2c1

- IC50 [1]: 9.5 µM
Compound: O=C(NC[C@@H]1CCCO1)c1ccc2nc(COc3ccc(C45CC6CC(CC(C6)C4)C5)cc3)[nH]c2c1

Compound: CCCCCCCCCCC[C@@H](C[C@@H]1OC(=O)[C@H]1CCCCCC)OC(=O)[C@H](CC(C)C)NC=O [ORLISTAT]
- Activity (Mus musculus [2]): 0.75%
- Activity (Mus musculus [3]): 2.45%
- Activity (Mus musculus [4]): 3.2%
- Activity (Mus musculus [5]): 30.3 mg/dL
- Activity (Mus musculus [6]): 41.2 g
- Activity (Mus musculus [7]): 40 g
- Activity (Mus musculus [8]): 39.1 g
- Activity (Mus musculus [9]): 37.4 g
- Activity (Mus musculus [10]): 33.6 g
- Activity (Mus musculus [11]): 20.5 mg/dL
- Activity (Mus musculus [12]): 40.8 mg/dL
- Activity (Mus musculus [13]): 53.8 mg/dL

- IC50 [1]: > 50 µM
Compound: CC(C)c1cccc(C(C)C)c1NC(=O)c1ccc2nc(COc3ccc(C45CC6CC(CC(C6)C4)C5)cc3)[nH]c2c1

- IC50 [1]: 9 µM
Compound: CC(C)(C)c1ccc(OCc2nc3cc(C(=O)NCc4ccco4)ccc3[nH]2)cc1

- IC50 [1]: 11.3 µM
Compound: O=C(c1ccc2[nH]c(COc3ccc(C45CC6CC(CC(C6)C4)C5)cc3)nc2c1)N1CCCC1

- IC50 [1]: 27.5 µM
Compound: O=C(c1ccc2[nH]c(COc3ccc(C45CC6CC(CC(C6)C4)C5)cc3)nc2c1)N1CCCCC1

- IC50 [1]: > 50 µM
Compound: O=C(NCc1cccs1)c1ccc2[nH]c(COc3ccc(C45CC6CC(CC(C6)C4)C5)cc3)nc2c1

- IC50 [1]: > 50 µM
Compound: O=C(NCc1ccccc1)c1ccc2nc(COc3ccc(C45CC6CC(CC(C6)C4)C5)cc3)[nH]c2c1

- IC50 [1]: 8.7 µM
Compound: O=C(NC[C@H]1CCCO1)c1ccc2nc(COc3ccc(C45CC6CC(CC(C6)C4)C5)cc3)[nH]c2c1

- IC50 [1]: > 50 µM
Compound: O=C(Nc1ccccc1)c1ccc2[nH]c(COc3ccc(C45CC6CC(CC(C6)C4)C5)cc3)nc2c1

- IC50 [1]: 11.4 µM
Compound: Cc1ccc(CNC(=O)c2ccc3nc(COc4ccc(C56CC7CC(CC(C7)C5)C6)cc4)[nH]c3c2)o1

- IC50 [1]: 23 µM
Compound: COC(=O)c1ccc2[nH]c(COc3ccc(C45CC6CC(CC(C6)C4)C5)cc3)nc2c1

- IC50 [1]: 4.4 µM
- residual activity [19]: 80.9%
- residual activity [20]: 69.5%
- residual activity [21]: 53%
- residual activity [22]: 45%
Compound: O=C(NCc1ccco1)c1ccc2[nH]c(COc3ccc(C45CC6CC(CC(C6)C4)C5)cc3)nc2c1
- Activity (Mus musculus [2]): 0.94%
- Activity (Mus musculus [3]): 3.16%
- Activity (Mus musculus [4]): 4.1%
- Activity (Mus musculus [5]): 21.2 mg/dL
- Activity (Mus musculus [14]): 43.2 g
- Activity (Mus musculus [15]): 42.3 g
- Activity (Mus musculus [16]): 40.8 g
- Activity (Mus musculus [17]): 38.9 g
- Activity (Mus musculus [18]): 35.1 g
- Activity (HepG2): > 50 µM
- Activity (Mus musculus [11]): 43.6 mg/dL
- Activity (Mus musculus [12]): 41.8 mg/dL
- Activity (Mus musculus [13]): 73.2 mg/dL

- IC50 [1]: > 50 µM
Compound: O=C(O)c1ccc2[nH]c(COc3ccc(C45CC6CC(CC(C6)C4)C5)cc3)nc2c1

- IC50 [1]: 25.4 µM
Compound: Cc1ccoc1CNC(=O)c1ccc2nc(COc3ccc(C45CC6CC(CC(C6)C4)C5)cc3)[nH]c2c1

- IC50 [1]: > 50 µM
Compound: O=C(NCc1ccco1)c1ccc2nc(COc3ccccc3)[nH]c2c1

- IC50 [1]: 20 µM
Compound: CC(C)NC(=O)c1ccc2nc(COc3ccc(C45CC6CC(CC(C6)C4)C5)cc3)[nH]c2c1

- IC50 [1]: 20 µM
Compound: O=C(NCc1ccccn1)c1ccc2[nH]c(COc3ccc(C45CC6CC(CC(C6)C4)C5)cc3)nc2c1

- inhibition [23]: Active
Compound: COc1cc(O)c(CC=C(C)C)c(O)c1C(=O)/C=C/c1ccc(O)cc1

- IC50 [1]: > 50 µM
Compound: NC(=O)c1ccc2nc(COc3ccc(C45CC6CC(CC(C6)C4)C5)cc3)[nH]c2c1
